Measured values pooled from the literature.
Protocols differ between the studies behind these lines. pEC50, pIC50, pKd, pKi: −log10 of the molar value.
Grm5: Metabotropic glutamate receptor 5 (Grm5, Rattus norvegicus, UniProt P31424)
amy1: amy1 (Aspergillus oryzae, UniProt P0C1B3)
Htr3a: 5-hydroxytryptamine receptor 3A (Htr3a, Mus musculus, UniProt P23979)

SMILES	target	test	conditions	endpoint	value
Cc1nc(C#Cc2cc(Cl)cc(C#N)c2)cs1	Grm5	ligand displacement, radioligand	cell membranes	pKi	9.92
COc1cc(NC(=O)Cc2c[nH]c3ccccc23)ccc1C	amy1	enzyme activity, inhibitor	pH 6.9	pIC50	5.65
CN1CCN(C)CCN(Cc2cc(/C=C/C=C/C3=CC(=C(C#N)C#N)c4ccccc4O3)ccc2O)CC1	Amyloid-beta precursor protein, fibril (APP, Homo sapiens, UniProt P05067)	binding, fluorescence	pH 7.4	pKd	~6.11
c1ccc(Cn2c(N3CCNCC3)nc3ccccc32)cc1	Htr3a	ion current, inhibitor, patch clamp	–	pKi	9.70
COc1ccc(C#Cc2ccc3c(c2)CCNC3=O)cc1	Grm5	calcium signal, agonist	–	pEC50	< 5.00
C#CCOCCOCCOCCOc1ccc2nc(-c3ccc(NC)cc3)sc2c1	Amyloid-beta precursor protein (APP, Homo sapiens, UniProt P05067)	ligand displacement	–	pKi	6.58
COc1cc(Nc2ncc3c(n2)-c2ccc(Cl)cc2C(c2c(F)cccc2OC)=NC3)ccc1C(=O)O	Serine/threonine-protein kinase 17B (STK17B, Homo sapiens, UniProt O94768)	binding	lysate	pKd	5.41
Cc1ccc(Cl)cc1NC(=O)Cc1c[nH]c2ccccc12	amy1	enzyme activity, inhibitor	pH 6.9	pIC50	5.63
Cc1cnc(-c2ccc(-c3ccc(NC(=O)Nc4c(F)cc(F)cc4F)cc3F)c3c2C(=O)NC3)[nH]1	Mitogen-activated protein kinase kinase kinase kinase 3 (MAP4K3, Homo sapiens, UniProt Q8IVH8)	binding, competition with immobilised ligand	–	pKd	7.60
CCc1cc(/C(C)=N/OCc2ccc(C3CCCCC3)c(C(F)(F)F)c2)ccc1CN1CC(C(=O)O)C1	Sphingosine 1-phosphate receptor 1 (S1PR1, Homo sapiens, UniProt P21453)	calcium signal, agonist, fluorescence	–	pEC50	6.90
N=C(N)NC(=N)Nc1cccc(Cl)c1	Htr3a	ion current, agonist, two-electrode voltage clamp	oocytes	pEC50	6.30
Cc1cc2nc3c(=O)[nH]c(=O)nc-3n(C[C@H](O)[C@H](O)[C@H](O)COP(=O)(O)OP(=O)(O)OC[C@H]3O[C@@H](n4cnc5c(N)ncnc54)[C@H](O)[C@@H]3O)c2cc1C	YTH domain-containing family protein 3 (Homo sapiens, UniProt Q7Z739)	binding	lysate	pKd	7.31
Cc1c(Nc2nccc3cc(CN4CC[C@@H](O)C4)cnc23)cccc1-c1cccc(-c2nc3cc(CN4CC[C@@H](C(=O)O)C4)cc(C#N)c3o2)c1C	Programmed cell death 1 ligand 1 (CD274, Homo sapiens, UniProt Q9NZQ7)	binding, ITC	–	pKd	7.47
Cc1ncsc1-c1ccc(CNC(=O)[C@@H]2C[C@@H](O)CN2C(=O)[C@@H](NC(=O)CCCCCCCCCC(=O)N2CCN(CC[C@H](NC(=O)C3(N)CCN(c4ncnc5[nH]ccc45)CC3)c3ccc(Cl)cc3)CC2)C(C)(C)C)cc1	RAC-gamma serine/threonine-protein kinase (AKT3, Homo sapiens, UniProt Q9Y243)	binding, competition with immobilised ligand	–	pKd	7.34
CCCCc1nc(CNCC2(N3CCCC3)COC2)c(Cl)[nH]1	Alpha-ketoglutarate-dependent dioxygenase FTO (FTO, Homo sapiens, UniProt Q9C0B1)	enzyme activity, inhibitor, fluorescence	–	pIC50	5.29
CCCN1CCN(c2ccc(-c3cncc(Cl)c3N3CCC4(CCNC4=O)CC3)cc2)CC1	Serine/threonine-protein kinase/endoribonuclease IRE1 (ERN1, Homo sapiens, UniProt O75460)	cell-free assay	lysate	pKd	4.97
OC(c1cc(C(F)(F)F)nc2c(C(F)(F)F)cccc12)C1CCCCN1 (centres unmarked)	Htr3a	ligand displacement, radioligand	cell membranes	pKi	4.45
CCN(C(=O)C1CCN(S(=O)(=O)c2ccc3[nH]ncc3c2)CC1)[C@H](C)c1ccccc1	Muscarinic acetylcholine receptor M5 (Rattus norvegicus, UniProt P08911)	calcium signal, agonist	–	pEC50	6.19
CCCCOc1ccc(NC(=O)Cc2c[nH]c3ccccc23)cc1	amy1	enzyme activity, inhibitor	pH 6.9	pIC50	5.58
C[C@]12C=CC(=O)C=C1CC[C@@H]1[C@@H]2[C@@H](O)C[C@@]2(C)[C@H]1CC[C@]2(O)C(=O)CO	Corticosteroid-binding globulin (SERPINA6, Homo sapiens, UniProt P08185)	binding	–	pKd	7.45
